Results from ChEMBL document CHEMBL3856186, “Partial Activation and Inhibition of TRPV1 Channels by Evodiamine and Rutaecarpine, Two Major Components of the Fruits of Evodia rutaecarpa” (J Nat Prod, 2016).
Active and inactive are the calls of the source. The rule behind the calls is not given here.

How the values were obtained:
Assay type in all cases: cell-based
[1] = molecular target: Transient receptor potential cation channel subfamily V member 1 (Rattus norvegicus) (UniProt O35433); assay: Agonist activity at rat TRPV1 channel expressed in HEK293 cells assessed as outward rectifying current at 50 uM and -60 mV holding potential by whole-cell patch-clamp method
Chain of Transient receptor potential cation channel subfamily V member 1 (Rattus norvegicus) (O35433 whole entry): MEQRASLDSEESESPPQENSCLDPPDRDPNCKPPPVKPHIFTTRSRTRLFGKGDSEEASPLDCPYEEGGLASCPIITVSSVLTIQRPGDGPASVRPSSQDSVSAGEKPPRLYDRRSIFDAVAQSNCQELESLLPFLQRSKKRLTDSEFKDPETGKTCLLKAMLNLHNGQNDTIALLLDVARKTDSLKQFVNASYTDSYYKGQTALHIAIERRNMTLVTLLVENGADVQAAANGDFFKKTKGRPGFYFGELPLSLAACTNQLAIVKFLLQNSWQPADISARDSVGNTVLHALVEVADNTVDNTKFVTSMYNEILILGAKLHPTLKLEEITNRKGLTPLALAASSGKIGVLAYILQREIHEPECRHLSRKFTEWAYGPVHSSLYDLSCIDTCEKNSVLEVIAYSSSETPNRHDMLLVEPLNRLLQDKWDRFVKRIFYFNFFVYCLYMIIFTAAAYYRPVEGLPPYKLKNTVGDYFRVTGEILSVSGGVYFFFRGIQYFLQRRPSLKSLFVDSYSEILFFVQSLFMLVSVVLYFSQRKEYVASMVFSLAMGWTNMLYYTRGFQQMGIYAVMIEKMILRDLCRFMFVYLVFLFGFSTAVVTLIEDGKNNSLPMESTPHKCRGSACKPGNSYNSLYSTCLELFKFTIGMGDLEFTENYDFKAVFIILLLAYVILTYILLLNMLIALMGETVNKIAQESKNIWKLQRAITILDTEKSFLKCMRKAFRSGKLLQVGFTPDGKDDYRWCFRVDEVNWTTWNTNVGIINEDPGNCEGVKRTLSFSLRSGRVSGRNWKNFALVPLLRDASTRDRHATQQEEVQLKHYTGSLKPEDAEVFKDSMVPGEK
Method in brief: (§1)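 Rat TRPV1 cDNA and an EGFP reporter were cotransfected into HEK293 cells, with recording 1 day later. Whole-cell voltage clamp was run at room temperature (~25 °C) in standard bath (2 mM CaCl2, pH 7.4) with a KCl/MgATP/EGTA pipette solution. Steps from −100 to +100 mV (100 ms) gave I–V curves. Agonist was applied until desensitization, and peak current was scored. EC50 came from a sigmoidal fit.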

[2] = molecular target: Transient receptor potential cation channel subfamily V member 1 (Rattus norvegicus, UniProt O35433); assay: Agonist activity at rat TRPV1 channel expressed in HEK293 cells assessed as induction of channel current at -60 mV holding potential by whole-cell patch-clamp method; method in brief: as §1
Chain of Transient receptor potential cation channel subfamily V member 1 (O35433 whole entry): as above

[3] = molecular target: Transient receptor potential cation channel subfamily V member 1 (Rattus norvegicus) (UniProt O35433); assay: Agonist activity at rat TRPV1 channel expressed in HEK293 cells assessed as induction of inward current at 50 uM and -60 mV holding potential by whole-cell patch-clamp method; method in brief: as §1
[4] = molecular target: Transient receptor potential cation channel subfamily V member 1 (Rattus norvegicus) (UniProt O35433); assay: Agonist activity at rat TRPV1 channel expressed in HEK293 cells assessed as reversal potential at 50 uM and -60 mV holding potential by whole-cell patch-clamp method; method in brief: as §1
[5] = molecular target: Transient receptor potential cation channel subfamily V member 1 (Rattus norvegicus) (UniProt O35433); assay: Partial antagonist activity at rat TRPV1 expressed in HEK293 cells assessed as inhibition of proton-induced channel current at 1 or 50 uM and -60 mV holding potential pretreated for 60 secs prior to proton-challenge by whole-cell patch clamp method (reference value: 185.1 +/- 38.6 pA/pF)
Method in brief: (§2)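 Proton-activated currents were recorded in rat TRPV1-expressing HEK293 cells held at −60 mV in whole-cell mode, with bath buffered to pH 6 with 10 mM MES, at ~25 °C. Peak current amplitude was the read-out.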

[6] = molecular target: Transient receptor potential cation channel subfamily V member 1 (Rattus norvegicus) (UniProt O35433); assay: Agonist activity at rat TRPV1 channel expressed in HEK293 cells assessed as induction of maximum channel current at 50 uM at -60 mV holding potential by whole-cell patch-clamp method; method in brief: as §1
[7] = molecular target: Transient receptor potential cation channel subfamily V member 1 (Rattus norvegicus) (UniProt O35433); assay: Partial antagonist activity at rat TRPV1 expressed in HEK293 cells assessed as inhibition of proton-induced channel current at 2 uM at -60 mV holding potential co-treated with proton by whole-cell patch clamp method; method in brief: as §2

Activity [1]: Active
EC50 [2]: 2060 nM
Activity [3]: Active
Activity [4]: 0 mV
Activity [5]: -157 pA/pF
Activity [6]: -55 pA/pF
Activity [7]: -200 pA/pF
SMILES: O=c1c2ccccc2nc2n1CCc1c-2[nH]c2ccccc12 [RUTAECARPINE]
